Laboratory results as given in ChEMBL document CHEMBL4385618, “Exploring small molecules with pan-genotypic inhibitory activities against hepatitis C virus NS3/4A serine protease” (Bioorg Med Chem Lett, 2019).
pIC50, pKd: −log10 of the molar value. The source made the active and inactive calls. The calls are words filed in the database; no cut-off is given here.

What was measured:
[1] = (§1) Inhibition of recombinant wild type full length His-tagged HCV genotype 1b NS3 (1027 to 1657 residues)/4A (1658 to 1711 residues) protease expressed in Escherichia coli rosetta (DE3) cells using Ac-DE-Dap(QXL520)-EE-Abu-Psi-[COO]AS-C(5-FAMsp)-NH2 as substrate preincubated up to 10 mins followed by substrate addition and measured for 10 mins by fluorescence-based microplate reader analysis; parameters: species or system Hepatitis C virus subtype 1b
Procedure, shortened: (§2)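 IC50 came from the fluorescence-based enzymatic assay by fitting the inhibition curve to the three-parameter Hill equation.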

[2] = Binding affinity to recombinant full length His-tagged HCV genotype 1b NS3 (1027 to 1657 residues)/4A (1658 to 1711 residues) protease expressed in Escherichia coli rosetta (DE3) cells assessed as dissociation constant by SPR analysis; parameters: species or system Hepatitis C virus subtype 1b
[3] = test system: Hepatitis C virus subtype 3a; assay: (§3) Inhibition of recombinant HCV genotype 3a NS3/4A protease using Ac-DE-Dap(QXL520)-EE-Abu-Psi-[COO]AS-C(5-FAMsp)-NH2 as substrate preincubated up to 10 mins followed by substrate addition and measured for 10 mins by fluorescence-based microplate reader analysis; procedure, shortened: as §2
[4] = test system: Hepatitis C virus serine protease, NS3/NS4A (Hepatitis C virus), D2K2A8+A3EZI9 [V36M]; assay: as §1, with “recombinant” for “recombinant wild type”, “NS3/4A” for “NS3”, “1657” for “1657 residues)/4A (1658 to 1711”, “protease V36M (NS3) mutant” for “protease”; settings: Hepatitis C virus subtype 1b
Procedure, shortened: (§4)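 IC50 values come from a fluorescence-based enzymatic assay, with dose-response curves fitted to a three-parameter Hill equation. The mutants were genotype 1b NS3/4A.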

[5] = test system: Hepatitis C virus serine protease, NS3/NS4A (Hepatitis C virus), D2K2A8+A3EZI9 [A156S]; assay: as §1, with “recombinant” for “recombinant wild type”, “NS3/4A” for “NS3”, “1657” for “1657 residues)/4A (1658 to 1711”, “protease A156S (NS3) mutant” for “protease”; settings: Hepatitis C virus subtype 1b; procedure, shortened: as §4
[6] = test system: Hepatitis C virus serine protease, NS3/NS4A (Hepatitis C virus), D2K2A8+A3EZI9 [R155K]; assay: as §1, with “recombinant” for “recombinant wild type”, “NS3/4A” for “NS3”, “1657” for “1657 residues)/4A (1658 to 1711”, “protease R155K (NS3) mutant” for “protease”; settings: Hepatitis C virus subtype 1b; procedure, shortened: as §4
[7] = test system: Hepatitis C virus subtype 1a; assay: Inhibition of recombinant HCV genotype 1a NS3/4A protease using Ac-DE-Dap(QXL520)-EE-Abu-Psi-[COO]AS-C(5-FAMsp)-NH2 as substrate preincubated up to 10 mins followed by substrate addition and measured for 10 mins by fluorescence-based microplate reader analysis; procedure, shortened: as §2
[8] = test system: Hepatitis C virus genotype 4; assay: Inhibition of recombinant HCV genotype 4 NS3/4A protease using Ac-DE-Dap(QXL520)-EE-Abu-Psi-[COO]AS-C(5-FAMsp)-NH2 as substrate preincubated up to 10 mins followed by substrate addition and measured for 10 mins by fluorescence-based microplate reader analysis; procedure, shortened: as §2
[9] = test system: Hepatitis C virus subtype 2a; assay: Inhibition of recombinant HCV genotype 2a NS3/4A protease using Ac-DE-Dap(QXL520)-EE-Abu-Psi-[COO]AS-C(5-FAMsp)-NH2 as substrate preincubated up to 10 mins followed by substrate addition and measured for 10 mins by fluorescence-based microplate reader analysis; procedure, shortened: as §2
[10] = as §3; parameters: species or system Hepatitis C virus subtype 3a; procedure, shortened: as §2

Cc1ccc(S(=O)(=O)Nc2ccccc2C(=O)Nc2nc3c(ccc4ccccc43)s2)cc1
pIC50 [1]: 5.00 to 5.30

Cc1ccc(S(=O)(=O)Nc2ccccc2C(=O)Nc2nc3c(C)cc(C)cc3s2)cc1
pIC50 [1]: 5.30 to 5.70

Cc1ccc(S(=O)(=O)Nc2ccccc2C(=O)Nc2nc3c(Br)cccc3s2)cc1
pKd [2]: < 3.70
pIC50 [1]: 4.00 to 5.00

Cc1cc(NC(=O)Cc2csc(NS(=O)(=O)c3ccccc3)n2)ccc1Br
inhibition [3]: inactive

Cc1ccc(S(=O)(=O)Nc2ccccc2C(=O)Nc2nc3c(Cl)ccc(Cl)c3s2)cc1
inhibition [4]: Active
inhibition [5]: Active
inhibition [6]: Active
inhibition [7]: Active
inhibition [8]: Active
inhibition [9]: Active
pIC50 [10]: 4.48 to 4.85
pIC50 [1]: 5.80

CSc1cccc(NC(=O)Cc2csc(NS(=O)(=O)c3ccccc3)n2)c1
pIC50 [1]: 5.00 to 5.30

Cc1ccc(S(=O)(=O)Nc2ccccc2C(=O)Nc2nc3c(C)ccc(Cl)c3s2)cc1
inhibition [6]: inactive
inhibition [7]: Active
inhibition [8]: Active
inhibition [9]: Active
pIC50 [10]: 4.48 to 4.85
pIC50 [1]: 5.00 to 5.30

CSc1cccc2sc(NC(=O)c3ccccc3NS(=O)(=O)c3ccc(C)cc3)nc12
pKd [2]: < 3.70
pIC50 [1]: 4.00 to 5.00

Cc1ccc(S(=O)(=O)Nc2ccccc2C(=O)Nc2nc3ccc4sc(C)nc4c3s2)cc1
pIC50 [1]: 5.30 to 5.70

Cc1ccc(S(=O)(=O)Nc2ccccc2C(=O)Nc2nc3c(cc4c5c(cccc53)CC4)s2)cc1
inhibition [6]: inactive
inhibition [7]: Active
inhibition [8]: Active
inhibition [9]: Active
pIC50 [10]: 4.48 to 4.85
pIC50 [1]: 5.30 to 5.70

Cc1ccc(S(=O)(=O)Nc2ccccc2C(=O)Nc2nc3ccc4ccccc4c3s2)cc1
pIC50 [1]: 5.30 to 5.70

Cc1c(Cl)cccc1NC(=O)Cc1csc(NS(=O)(=O)c2ccccc2)n1
pIC50 [1]: 5.00 to 5.30

Cc1ccc(S(=O)(=O)Nc2ccccc2C(=O)Nc2nc(-c3cc(Cl)ccc3Cl)cs2)cc1
inhibition [6]: inactive
inhibition [7]: Active
inhibition [8]: Active
inhibition [9]: Active
pIC50 [10]: 4.48 to 4.85
pIC50 [1]: > 5.70
